Values joined by “and” are separate entries in the source; they are usually repeats but may differ in a detail not shown here. Identical values can stand only once.
Assays:
[1] = biological target: human recombinant STAT3 SH2 protein (Homo sapiens, UniProt P40763); assay: Fluorescence polarization; type: binding; settings: for times less potent than SI-109 in binding to STAT3: ratio of binding affinities vs SI-109
STAT3 protein [2] = biological target: T1, STAT3 protein (Homo sapiens, UniProt P40763); assay: Western blotting of STAT3 degradation in SU-DHL-1 cells; type: cell-based; settings: for times less potent than SD-36 in STAT3 degradation: SU-DHL-1 cells, ratio of DC50; for reducing the levels of STAT3 and pSTAT3^Y705 proteins: SU-DHL-1, up to 5 μM
STAT3 protein [3] = biological target: T1, STAT3 protein; assay: Western blotting of STAT3 degradation in Molm-16 cells; type: cell-based; settings: for times less potent than SD-36 in STAT3 degradation: Molm-16 cells, ratio of DC50; for degradation of total STAT3 and pSTAT3^Y705 proteins: Molm-16, concentrations up to 10 μM
STAT3 protein [4] = biological target: STAT3 protein (Mus musculus, UniProt P42227); assay: Pharmacodynamics in native mouse spleen tissue; type: in vivo; settings: single intravenous dose, 25 mg/kg, CD-1 mice
Summary of the method: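 Female CD-1 mice received a single intravenous dose of test compound or vehicle (10% PEG400 + 90% PBS). Mice were euthanized at set time points and spleens harvested. Native spleen lysates were immunoblotted for STAT3.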

Molm-16 cell line = assay: Cell growth assay; type: cell-based; settings: Molm-16

T1 sequence (P40763 whole entry): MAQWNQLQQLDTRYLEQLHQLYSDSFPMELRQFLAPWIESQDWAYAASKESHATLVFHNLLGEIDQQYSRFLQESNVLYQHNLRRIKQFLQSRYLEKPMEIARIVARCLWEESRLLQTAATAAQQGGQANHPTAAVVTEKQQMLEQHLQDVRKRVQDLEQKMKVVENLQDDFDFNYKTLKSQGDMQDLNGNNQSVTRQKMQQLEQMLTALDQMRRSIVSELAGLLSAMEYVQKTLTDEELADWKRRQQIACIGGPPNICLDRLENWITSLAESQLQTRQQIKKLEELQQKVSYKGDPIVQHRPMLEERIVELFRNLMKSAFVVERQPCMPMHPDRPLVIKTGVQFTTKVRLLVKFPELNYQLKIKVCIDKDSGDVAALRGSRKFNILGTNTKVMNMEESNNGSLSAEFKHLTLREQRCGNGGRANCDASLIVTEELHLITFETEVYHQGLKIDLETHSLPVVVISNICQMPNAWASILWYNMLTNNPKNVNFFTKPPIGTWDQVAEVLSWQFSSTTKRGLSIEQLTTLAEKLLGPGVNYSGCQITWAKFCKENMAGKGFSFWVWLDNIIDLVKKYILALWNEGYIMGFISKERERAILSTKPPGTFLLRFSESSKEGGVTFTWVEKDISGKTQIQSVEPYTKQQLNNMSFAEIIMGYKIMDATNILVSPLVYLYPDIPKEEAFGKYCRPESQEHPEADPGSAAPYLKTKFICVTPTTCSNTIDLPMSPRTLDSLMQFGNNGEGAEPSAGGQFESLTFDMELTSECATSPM
Chain of human recombinant STAT3 SH2 protein (P40763 127-688): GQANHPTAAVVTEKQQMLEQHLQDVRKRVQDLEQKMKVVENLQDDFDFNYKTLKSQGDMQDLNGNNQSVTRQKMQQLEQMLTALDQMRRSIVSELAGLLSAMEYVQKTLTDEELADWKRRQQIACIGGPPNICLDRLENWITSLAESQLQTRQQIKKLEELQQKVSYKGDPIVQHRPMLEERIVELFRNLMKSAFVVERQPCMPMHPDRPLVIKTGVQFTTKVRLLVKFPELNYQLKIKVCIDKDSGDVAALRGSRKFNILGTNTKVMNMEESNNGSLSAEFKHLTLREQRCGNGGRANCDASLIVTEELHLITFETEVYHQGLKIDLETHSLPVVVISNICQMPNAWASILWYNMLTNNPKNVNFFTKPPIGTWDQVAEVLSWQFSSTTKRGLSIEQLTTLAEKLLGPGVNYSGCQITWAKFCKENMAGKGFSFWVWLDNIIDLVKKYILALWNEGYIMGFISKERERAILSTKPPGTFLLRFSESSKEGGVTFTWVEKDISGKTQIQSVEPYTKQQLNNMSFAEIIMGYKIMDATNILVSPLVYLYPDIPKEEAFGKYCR
Chain of STAT3 protein (Mus musculus, UniProt P42227) (P42227 whole entry): as the sequence (P40763 whole entry) above, with E760D counted along it

`NC(=O)CC[C@H](NC(=O)[C@@H]1CC[C@@H]2CCCC[C@H](NC(=O)c3cc4cc(CP(=O)(O)O)ccc4[nH]3)C(=O)N21)C(=O)NCc1ccccc1` [Compound 3, (2-((3S,6S)-3-((S)-5-Amino-1-(benzylamino)-1,5-dioxopentan-2-ylcarbamoyl)-5-oxodecahydropyrrolo[1,2-a]azocin-6-ylcarbamoyl)-1H-indol-5-yl)methylphosphonic Acid] was tested, and the “times weaker than 2 in binding to STAT3” value ([1]; ratio of Ki vs compound 2) was 30 times.

In the case of `NC(=O)CC[C@H](NC(=O)[C@@H]1CC[C@@H]2CCCC[C@H](NC(=O)c3cc4cc(C(F)(F)P(=O)(O)O)ccc4[nH]3)C(=O)N21)C(=O)NCc1ccccc1` [Compound 4, (2-((3S,6S)-3-((S)-5-Amino-1-(benzylamino)-1,5-dioxopentan-2-ylcarbamoyl)-5-oxodecahydropyrrolo[1,2-a]azocin-6-ylcarbamoyl)-1H-indol-5-yl)difluoromethylphosphonic Acid], the “times more potent than 3 in binding to STAT3” value ([1]; ratio of Ki vs compound 3) is reported as over 100 times.

With `CC(=O)N1CC[C@H]2CC[C@@H](C(=O)N[C@@H](CCC(N)=O)C(=O)NC(c3ccccc3)c3ccccc3)N2C(=O)[C@@H](NC(=O)c2cc3cc(OP(=O)(O)O)ccc3[nH]2)C1` [Compound 9, 2-(((5S,8S,10aR)-3-Acetyl-8-(((S)-5-amino-1-(benzhydrylamino)-1,5-dioxopentan-2-yl)carbamoyl)-6-oxodecahydropyrrolo[1,2-a][1,5]diazocin-5-yl)carbamoyl)-1H-indol-5-yl Dihydrogen Phosphate] the “times less potent than SI-109 in binding to STAT3” value [1] was 2 times.

With `CC(=O)N1CC[C@H]2CC[C@@H](C(=O)N[C@@H](CCC(N)=O)C(=O)NC(c3ccccc3)c3ccccc3)N2C(=O)[C@@H](NC(=O)c2cc3cc(CP(=O)(O)O)ccc3[nH]2)C1` [Compound 10, ((2-(((5S,8S,10aR)-3-Acetyl-8-(((S)-5-amino-1-(benzhydrylamino)-1,5-dioxopentan-2-yl)carbamoyl)-6-oxodecahydropyrrolo[1,2-a][1,5]diazocin-5-yl)carbamoyl)-1 H-indol-5-yl)methyl)phosphonic Acid] the “times less potent than SI-109 in binding to STAT3” value [1] was 14 times.

For `CC(=O)N1CC[C@H]2CC[C@@H](C(=O)N[C@@H](CCC(N)=O)C(=O)NC(c3ccccc3)c3ccccc3)N2C(=O)[C@@H](NC(=O)/C=C(\C)c2ccc(C(F)(F)P(=O)(O)O)cc2)C1` [Compound 11, ((4-((E)-4-(((5S,8S,10aR)-3-Acetyl-8-(((S)-5-amino-1-(benzhydrylamino)-1,5-dioxopentan-2-yl)carbamoyl)-6-oxodecahydropyrrolo[1,2-a][1,5]diazocin-5-yl)amino)-4-oxobut-2-en-2-yl)phenyl)difluoromethyl)phosphonic Acid], the “times less potent than SI-109 in binding to STAT3” value [1] was over 10 times.

With `NC(=O)CC[C@H](NC(=O)[C@@H]1CC[C@@H]2CCN(CCCCCCC#Cc3cccc4c3CN(C3CCC(=O)NC3=O)C4=O)C[C@H](NC(=O)c3cc4cc(C(F)(F)P(=O)(O)O)ccc4[nH]3)C(=O)N21)C(=O)NC(c1ccccc1)c1ccccc1` (stereo partly drawn) [Compound 17, ((2-(((5S,8S,10aR)-8-(((S)-5-Amino-1-(benzhydrylamino)-1,5-dioxopentan-2-yl)carbamoyl)-3-(8-(2-(2,6-dioxopiperidin-3-yl)-1-oxoisoindolin-4-yl)oct-7-yn-1-yl)-6-oxodecahydropyrrolo[1,2-a][1,5]diazocin-5-yl)carbamoyl)-1H-indol-5-yl)difluoromethyl)phosphonic Acid] the “times less potent than SD-36 in STAT3 degradation” value (STAT3 protein [2]) was 30 times and the “times less potent than SD-36 in STAT3 degradation” value (STAT3 protein [3]) was over 10 times.

With `NC(=O)CC[C@H](NC(=O)[C@@H]1CC[C@@H]2CCN(C(=O)NCCCCC#Cc3cccc4c3CN(C3CCC(=O)NC3=O)C4=O)C[C@H](NC(=O)c3cc4cc(C(F)(F)P(=O)(O)O)ccc4[nH]3)C(=O)N21)C(=O)NC(c1ccccc1)c1ccccc1` (stereo partly drawn) [Compound 19, ((2-(((5S,8S,10aR)-8-(((S)-5-Amino-1-(benzhydrylamino)-1,5-dioxopentan-2-yl)carbamoyl)-3-((6-(2-(2,6-dioxopiperidin-3-yl)-1-oxoisoindolin-4-yl)hex-5-yn-1-yl)carbamoyl)-6-oxodecahydropyrrolo[1,2-a][1,5]diazocin-5-yl)carbamoyl)-1H-indol-5-yl)difluoromethyl)phosphonic Acid] the “persistence of STAT3 reduction in spleen” value (STAT3 protein [4]) was “more than 48 h” and the “reducing STAT3 protein in native mouse spleen tissue” value (STAT3 protein [4]) was “very effective”.

`NC(=O)CC[C@H](NC(=O)[C@@H]1CC[C@@H]2CCN(C(=O)CCCCCC#Cc3cccc4c3C(=O)N(C3CCC(=O)NC3=O)C4=O)C[C@H](NC(=O)c3cc4cc(C(F)(F)P(=O)(O)O)ccc4[nH]3)C(=O)N21)C(=O)NC(c1ccccc1)c1ccccc1` (stereo partly drawn) [Compound 27, ((2-(((5S,8S,10aR)-8-(((S)-5-Amino-1-(benzhydrylamino)-1,5-dioxopentan-2-yl)carbamoyl)-3-(8-(2-(2,6-dioxopiperidin-3-yl)-1,3-dioxoisoindolin-4-yl)oct-7-ynoyl)-6-oxodecahydropyrrolo[1,2-a][1,5]diazocin-5-yl)carbamoyl)-1H-indol-5-yl)difluoromethyl)phosphonic Acid] was tested, and the “reducing the levels of STAT3 and pSTAT3^Y705 proteins” value (STAT3 protein [2]) was “ineffective” and the “times less potent than SD-36 in STAT3 degradation” value (STAT3 protein [3]) was over 50 times.

With `NC(=O)CC[C@H](NC(=O)[C@@H]1CC[C@@H]2CCN(C(=O)CCCCCC#Cc3cccc4c3CN(C3CCC(=O)NC3=O)C4=O)C[C@H](NC(=O)c3cc4cc(C(F)(F)P(=O)(O)O)ccc4[nH]3)C(=O)N21)C(=O)NCc1ccccc1` (stereo partly drawn) [Compound 30, ((2-(((5S,8S,10aR)-8-(((S)-5-Amino-1-(benzylamino)-1,5-dioxopentan-2-yl)carbamoyl)-3-(8-(2-(2,6-dioxopiperidin-3-yl)-1-oxoisoindolin-4-yl)oct-7-ynoyl)-6-oxodecahydropyrrolo-[1,2-a][1,5]diazocin-5-yl)carbamoyl) −1H-indol-5-yl)difluoromethyl)phosphonic Acid] the “times less potent than SD-36 in STAT3 degradation” value (STAT3 protein [2]) was 2 times and the “times less potent than SD-36 in STAT3 degradation” value (STAT3 protein [3]) was 4 times.

For `CNC(=O)[C@H](CCC(N)=O)NC(=O)[C@@H]1CC[C@@H]2CCN(C(=O)CCCCCC#Cc3cccc4c3CN(C3CCC(=O)NC3=O)C4=O)C[C@H](NC(=O)c3cc4cc(C(F)(F)P(=O)(O)O)ccc4[nH]3)C(=O)N21` (stereo partly drawn) [Compound 31, ((2-(((5S,8S,10aR)-8-(((S)-5-Amino-1-(methylamino)-1,5-dioxopentan-2-yl)carbamoyl)-3-(8-(2-(2,6-dioxopiperidin-3-yl)-1-oxoisoindolin-4-yl)oct-7-ynoyl)-6-oxodecahydropyrrolo-[1,2-a][1,5]diazocin-5-yl)carbamoyl)-1H-indol-5-yl)difluoromethyl)phosphonic Acid], the “times less potent than SD-36 in STAT3 degradation” value (STAT3 protein [2]) was 30 times and the “times less potent than SD-36 in STAT3 degradation” value (STAT3 protein [3]) was 10 times and > 10 times.

`NC(=O)CC[C@H](NC(=O)[C@@H]1CC[C@@H]2CCN(C(=O)CCCCCC#Cc3cccc4c3CN(C3CCC(=O)NC3=O)C4=O)C[C@H](NC(=O)c3cc4cc(OP(=O)(O)O)ccc4[nH]3)C(=O)N21)C(=O)NC(c1ccccc1)c1ccccc1` (stereo partly drawn) [Compound 32, 2-(((5S,8S,10aR)-8-(((S)-5-Amino-1-(benzhydrylamino)-1,5-dioxopentan-2-yl)carbamoyl)-3-(8-(2-(2,6-dioxopiperidin-3-yl)-1-oxoisoindolin-4-yl)oct-7-ynoyl)-6-oxodecahydropyrrolo-[1,2-a][1,5]diazocin-5-yl)carbamoyl)-1H-indol-5-yl Dihydrogen Phosphate] was tested, and the “degradation of total STAT3 and pSTAT3^Y705 proteins” value (STAT3 protein [3]) was “fail to degrade” and the “activity in inhibition of cell growth” value (Molm-16 cell line) was “very weak activity”.

For `NC(=O)CC[C@H](NC(=O)[C@@H]1CC[C@@H]2CCN(C(=O)CCCCCC#Cc3cccc4c3CN(C3CCC(=O)NC3=O)C4=O)C[C@H](NC(=O)c3cc4cc(CP(=O)(O)O)ccc4[nH]3)C(=O)N21)C(=O)NC(c1ccccc1)c1ccccc1` (stereo partly drawn) [Compound 33, ((2-(((5S,8S,10aR)-8-(((S)-5-Amino-1-(benzhydrylamino)-1,5-dioxopentan-2-yl)carbamoyl)-3-(8-(2-(2,6-dioxopiperidin-3-yl)-1-oxoisoindolin-4-yl)oct-7-ynoyl)-6-oxodecahydropyrrolo-[1,2-a][1,5]diazocin-5-yl)carbamoyl)-1H-indol-5-yl)methyl)-phosphonic Acid], the “degradation of total STAT3 and pSTAT3^Y705 proteins” value (STAT3 protein [3]) was “fail to degrade” and the “activity in inhibition of cell growth” value (Molm-16 cell line) was “very weak activity”.

With `C/C(=C\C(=O)N[C@H]1CN(C(=O)CCCCCC#Cc2cccc3c2CN(C2CCC(=O)NC2=O)C3=O)CC[C@H]2CC[C@@H](C(=O)N[C@@H](CCC(N)=O)C(=O)NC(c3ccccc3)c3ccccc3)N2C1=O)c1ccc(C(F)(F)P(=O)(O)O)cc1` (stereo partly drawn) [Compound 34, ((4-((E)-4-(((5S,8S,10aR)-8-(((S)-5-Amino-1-(benzhydrylamino)-1,5-dioxopentan-2-yl)carbamoyl)-3-(8-(2-(2,6-dioxopiperidin-3-yl)-1-oxoisoindolin-4-yl)oct-7-ynoyl)-6-oxodecahydropyrrolo[1,2-a][1,5]diazocin-5-yl)amino)-4-oxobut-2-en-2-yl)phenyl)difluoromethyl)phosphonic Acid] the “effect on the levels of STAT3 and pSTAT3^Y705” value (STAT3 protein [2]; SU-DHL-1, concentrations up to 10 μM) was “fails to degrade”, the “reducing the levels of STAT3 and pSTAT3^Y705 proteins” value (STAT3 protein [2]) was “ineffective” and the “times less potent than SD-36 in STAT3 degradation” value (STAT3 protein [3]) was over 70 times.

From PMC8848307 (Journal of medicinal chemistry, 2019)
